According to ChEMBL document CHEMBL1151808, “Substrate promiscuity of the cyclic dipeptide prenyltransferases from Aspergillus fumigatus ( section sign)” (J Nat Prod, 2009):
Calls of active or inactive are those of the source. No cut-off for these calls is given here.

Experiments:
Aspergillus fumigatus [1] = assay: Activity at 1.62 uM Aspergillus fumigatus CdpNPT assessed as compound conversion rate at 1 mM after 16 hrs by HPLC analysis in presence of dimethylallyl diphosphate relative to L-tryptophan
In short: (§1)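 His6-CdpNPT (1.62 µM) or His6-FtmPT1 (1.68 µM) with 1 mM tryptophan derivative and 2 mM DMAPP in Tris-HCl pH 7.5/CaCl2, 37 °C for 2 or 16 h. MeOH quench, then RP18 HPLC with 30–70% MeOH gradient. Conversion expressed relative to L-tryptophan; two independent assays.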

[2] = molecular target: Tryprostatin B synthase ftmPT1 (Aspergillus fumigatus) (UniProt Q4WAW7); assay: Activity at 1.68 uM Aspergillus fumigatus FtmPT1 assessed as compound conversion rate at 1 mM after 16 hrs by HPLC analysis in presence of dimethylallyl diphosphate relative to L-tryptophan; in short: as §1
Sequence of Tryprostatin B synthase ftmPT1 (Aspergillus fumigatus) (Q4WAW7 whole entry): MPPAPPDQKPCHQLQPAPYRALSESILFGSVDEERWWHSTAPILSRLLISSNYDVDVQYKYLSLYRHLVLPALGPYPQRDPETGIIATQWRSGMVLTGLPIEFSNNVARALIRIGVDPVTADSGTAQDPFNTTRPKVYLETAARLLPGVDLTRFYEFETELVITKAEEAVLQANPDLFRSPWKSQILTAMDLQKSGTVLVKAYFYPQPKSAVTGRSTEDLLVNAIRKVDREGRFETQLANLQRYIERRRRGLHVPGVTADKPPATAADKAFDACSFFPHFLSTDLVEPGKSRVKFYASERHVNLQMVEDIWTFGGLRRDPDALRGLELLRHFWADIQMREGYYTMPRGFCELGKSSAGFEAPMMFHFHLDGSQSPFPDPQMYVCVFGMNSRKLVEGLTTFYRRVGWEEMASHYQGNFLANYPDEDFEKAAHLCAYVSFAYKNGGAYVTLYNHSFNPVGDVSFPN

Aspergillus fumigatus [3] = assay: Activity at 1.62 uM Aspergillus fumigatus CdpNPT assessed as compound conversion rate at 1 mM after 2 hrs by HPLC analysis in presence of dimethylallyl diphosphate relative to L-tryptophan; in short: as §1
[4] = molecular target: Tryprostatin B synthase ftmPT1 (Aspergillus fumigatus) (UniProt Q4WAW7); assay: Activity at 1.68 uM Aspergillus fumigatus FtmPT1 assessed as compound conversion rate at 1 mM after 2 hrs by HPLC analysis in presence of dimethylallyl diphosphate relative to L-tryptophan; in short: as §1
[5] = molecular target: Tryprostatin B synthase ftmPT1 (Aspergillus fumigatus) (UniProt Q4WAW7); assay: Activity at 1.12 uM Aspergillus fumigatus FtmPT1 assessed as compound conversion rate at 1 mM after 16 hrs by HPLC analysis in presence of dimethylallyl diphosphate
In short: (§2)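 Performed in 50 mM Tris-HCl (pH 7.5) with 10 mM CaCl2, 1 mM tryptophan or derivative, and 2 mM DMAPP, using purified His6-tagged recombinant enzyme at 37 °C. Reactions were stopped with an equal volume of MeOH and protein removed by centrifugation. Products were quantified by RP18 HPLC as the conversion rate of substrate. Two independent assays were run.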

Aspergillus fumigatus [6] = assay: Activity at 1.62 uM Aspergillus fumigatus CdpNPT assessed as compound conversion rate at 1 mM after 2 hrs by HPLC analysis in presence of dimethylallyl diphosphate; in short: as §2
Aspergillus fumigatus [7] = assay: Activity at 0.54 uM Aspergillus fumigatus CdpNPT assessed as compound conversion rate at 1 mM after 2 hrs by HPLC analysis in presence of dimethylallyl diphosphate
In short: (§3)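 Recombinant His6-CdpNPT (0.11–1.62 µM) with 1 mM substrate and 2 mM DMAPP in 50 mM Tris-HCl pH 7.5, 10 mM CaCl2, 100 µL, 37 °C for 2 h. Heat-inactivated enzyme served as control. Stopped with MeOH, protein spun off, products read by RP18 HPLC as peaks and retention times, conversion from peak areas.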

Aspergillus fumigatus [8] = assay: Activity at 0.11 uM Aspergillus fumigatus CdpNPT assessed as compound conversion rate at 1 mM after 2 hrs by HPLC analysis in presence of dimethylallyl diphosphate; in short: as §3
Aspergillus fumigatus [9] = assay: Ratio Kcat to Km for Aspergillus fumigatus CdpNPT by HPLC analysis relative to L-tryptophan
In short: (§4)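 Kinetics: 2 mM DMAPP (final) with L-tryptophan up to 5 mM, or cyclic dipeptides, in Tris-HCl pH 7.5/CaCl2 at 37 °C. Products quantified by HPLC. Km and kcat from Lineweaver-Burk and Hanes-Woolf plots; kcat/Km expressed as ratio to L-tryptophan.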

Aspergillus fumigatus [10] = assay: Activity at 0.11 to 1.62 uM Aspergillus fumigatus CdpNPT assessed as product formation at 1 mM after 2 hrs by HPLC analysis; in short: as §3
Aspergillus fumigatus [11] = assay: Activity at 0.28 uM Aspergillus fumigatus CdpNPT assessed as compound conversion rate at 1 mM after 2 hrs by HPLC analysis in presence of dimethylallyl diphosphate; in short: as §3
Aspergillus fumigatus [12] = assay: Activity at Aspergillus fumigatus CdpNPT by HPLC analysis; in short: as §4
[13] = molecular target: Tryprostatin B synthase ftmPT1 (Aspergillus fumigatus) (UniProt Q4WAW7); assay: Activity at 1.12 uM Aspergillus fumigatus FtmPT1 assessed as compound retention time after 2 hrs by HPLC analysis
In short: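 His6-FtmPT1 at 1.12 µM, 100 µL, in 50 mM Tris-HCl pH 7.5, 10 mM CaCl2 with DMAPP, 37 °C for 2 h. HPLC product retention time recorded.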

Aspergillus fumigatus [14] = assay: Activity at 1.62 uM Aspergillus fumigatus CdpNPT assessed as compound conversion rate after 2 hrs by HPLC analysis; in short: as §3
Aspergillus fumigatus [15] = assay: Activity at 1.62 uM Aspergillus fumigatus CdpNPT assessed as compound retention time after 2 hrs by HPLC analysis; in short: as §3
[16] = molecular target: Tryprostatin B synthase ftmPT1 (Aspergillus fumigatus) (UniProt Q4WAW7); assay: Activity at 1.68 uM Aspergillus fumigatus FtmPT1 assessed as compound conversion at 1 mM after 2 hrs by HPLC analysis in presence of dimethylallyl diphosphate
[17] = molecular target: Tryprostatin B synthase ftmPT1 (Aspergillus fumigatus) (UniProt Q4WAW7); assay: Activity at 0.28 uM Aspergillus fumigatus FtmPT1 assessed as compound conversion at 1 mM after 2 hrs by HPLC analysis in presence of dimethylallyl diphosphate; in short: as §2
[18] = molecular target: Tryprostatin B synthase ftmPT1 (Aspergillus fumigatus) (UniProt Q4WAW7); assay: Ratio Kcat to Km for Aspergillus fumigatus FtmPT1 by HPLC analysis relative to L-tryptophan
[19] = molecular target: Tryprostatin B synthase ftmPT1 (Aspergillus fumigatus) (UniProt Q4WAW7); assay: Activity at 0.54 uM Aspergillus fumigatus FtmPT1 assessed as compound conversion at 1 mM after 2 hrs by HPLC analysis in presence of dimethylallyl diphosphate; in short: as §2

CC(N)(Cc1c[nH]c2ccccc12)C(=O)O (racemic)
Activity (Aspergillus fumigatus [1]): 24.5%
Activity [2]: 1%
Activity (Aspergillus fumigatus [3]): 25%
Activity [4]: < 2.3%

N[C@@H](Cc1ccc(O)cc1)C(=O)O
Activity [5]: inactive
Activity (Aspergillus fumigatus [6]): inactive

N[C@H](CC(=O)O)Cc1c[nH]c2ccccc12
Activity (Aspergillus fumigatus [1]): < 1.1%
Activity [2]: < 1.1%
Activity (Aspergillus fumigatus [3]): < 3.4%
Activity [4]: < 5.5%

CN[C@@H](Cc1c[nH]c2ccccc12)C(=O)O
Activity (Aspergillus fumigatus [1]): 114%
Activity [2]: 29.4%
Activity (Aspergillus fumigatus [3]): 126%
Activity [4]: < 3.7%

O=C1N[C@H](Cc2c[nH]c3ccccc23)C(=O)N[C@H]1Cc1ccc(O)cc1
Activity (Aspergillus fumigatus [7]): Active
Activity (Aspergillus fumigatus [8]): Active
Ratio (Aspergillus fumigatus [9]): 598
Activity (Aspergillus fumigatus [10]): Active
Activity (Aspergillus fumigatus [11]): Active
Km (Aspergillus fumigatus [12]): 128 µM
kcat (Aspergillus fumigatus [12]): 0.46 s⁻¹

N[C@@H](Cc1c[nH]c2ccc(O)cc12)C(=O)O
Activity (Aspergillus fumigatus [1]): < 0.3%
Activity [2]: < 0.3%
Activity (Aspergillus fumigatus [3]): < 0.8%
Activity [4]: < 1.3%

O=C(O)Cc1c[nH]c2ccccc12
Activity (Aspergillus fumigatus [1]): 45.3%
Activity [2]: < 0.6%
Activity (Aspergillus fumigatus [3]): < 1.7%
Activity [4]: < 2.8%

N[C@@H](Cc1c[nH]c2ccc(F)cc12)C(=O)O
Activity (Aspergillus fumigatus [1]): 1.9%
Activity [2]: 4.3%
Activity (Aspergillus fumigatus [3]): < 0.7%
Activity [4]: < 1.2%

NC(Cc1c[nH]c2ccc(Br)cc12)C(=O)O (racemic)
Activity (Aspergillus fumigatus [1]): < 0.4%
Activity [2]: < 0.4%
Activity (Aspergillus fumigatus [3]): < 1.2%
Activity [4]: < 1.9%

N[C@@H](Cc1c[nH]c2ccccc12)C(=O)O
Activity [13]: 13.9 min
Activity (Aspergillus fumigatus [14]): 18.1%
Activity (Aspergillus fumigatus [10]): Active
Activity (Aspergillus fumigatus [15]): 16.5 min
Km (Aspergillus fumigatus [12]): 830 µM
kcat (Aspergillus fumigatus [12]): 0.005 s⁻¹

Cc1cccc2c(CC(N)C(=O)O)c[nH]c12 (racemic)
Activity (Aspergillus fumigatus [1]): 37.9%
Activity [2]: 64.1%
Activity (Aspergillus fumigatus [3]): 50.6%
Activity [4]: 76.4%

O=C1N[C@@H](Cc2c[nH]c3ccccc23)C(=O)N2CCC[C@@H]12
Activity [16]: Active
Activity [17]: Active
Ratio [18]: 675
Activity [19]: Active

NC(Cc1c[nH]c2cc(F)ccc12)C(=O)O (racemic)
Activity (Aspergillus fumigatus [1]): 13.8%
Activity [2]: 55.5%
Activity (Aspergillus fumigatus [3]): 17.7%
Activity [4]: 55.1%

Cn1cc(CC(N)C(=O)O)c2ccccc21 (racemic)
Activity (Aspergillus fumigatus [1]): < 0.3%
Activity [2]: < 0.3%
Activity (Aspergillus fumigatus [3]): < 1.1%
Activity [4]: < 1.7%

Cc1ccc2[nH]cc(CC(N)C(=O)O)c2c1 (racemic)
Activity (Aspergillus fumigatus [1]): 20.2%
Activity [2]: 10.3%
Activity (Aspergillus fumigatus [3]): < 1.5%
Activity [4]: < 2.4%

Cc1cccc2[nH]cc(CC(N)C(=O)O)c12 (racemic)
Activity (Aspergillus fumigatus [1]): 61.4%
Activity [2]: 19.4%
Activity (Aspergillus fumigatus [3]): 72.6%
Activity [4]: 16%

NCCc1c[nH]c2ccccc12
Activity (Aspergillus fumigatus [1]): < 1%
Activity [2]: < 1.1%
Activity (Aspergillus fumigatus [3]): < 3.3%
Activity [4]: < 5.3%

Cc1ccc2c(CC(N)C(=O)O)c[nH]c2c1 (racemic)
Activity (Aspergillus fumigatus [1]): 13.5%
Activity [2]: 96%
Activity (Aspergillus fumigatus [3]): < 0.9%
Activity [4]: 148%
